The target of assay [1] is Genome polyprotein (dengue virus type 2) (UniProt P12823). Description: Inhibition of Dengue virus serotype 2 NS2B-NS3 protease at 50 uM by homogeneous fluorimetric assay.
The target in assay [2] is Genome polyprotein (dengue virus type 2, UniProt P12823). Description: Inhibition of Dengue virus serotype 2 NS2B-NS3 protease by homogeneous fluorimetric assay.
Assay [3] concerns the target Genome polyprotein (West Nile virus) (UniProt P06935). Description: Inhibition of West Nile virus […] NS2B-NS3 protease at 50 uM by homogeneous fluorimetric assay. The essentials:
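WNV NS2B-NS3 protease percent inhibition, homogeneous fluorimetric assay: enzyme 150 nM, inhibitor 50 μM, substrate 50 μM (Km = 212 μM); triplicate, SD below 10%.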

For assay [4], the target named is Prothrombin (Homo sapiens) (UniProt P00734). The assay can be described thus: Inhibition of thrombin (unknown origin) at 25 uM by homogeneous fluorimetric assay.
The target in assay [5] is Genome polyprotein (West Nile virus, UniProt P06935). The assay can be described thus: Inhibition of West Nile virus […] NS2B-NS3 protease by homogeneous fluorimetric assay.
Chain of Genome polyprotein (West Nile virus, UniProt P06935) (P06935 1371-1501 limits assumed): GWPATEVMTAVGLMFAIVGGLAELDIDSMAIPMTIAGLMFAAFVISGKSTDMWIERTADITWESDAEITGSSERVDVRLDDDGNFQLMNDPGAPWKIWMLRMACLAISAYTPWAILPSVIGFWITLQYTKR
Chain of Genome polyprotein (West Nile virus, UniProt P06935) (P06935 1502-2120 limits assumed): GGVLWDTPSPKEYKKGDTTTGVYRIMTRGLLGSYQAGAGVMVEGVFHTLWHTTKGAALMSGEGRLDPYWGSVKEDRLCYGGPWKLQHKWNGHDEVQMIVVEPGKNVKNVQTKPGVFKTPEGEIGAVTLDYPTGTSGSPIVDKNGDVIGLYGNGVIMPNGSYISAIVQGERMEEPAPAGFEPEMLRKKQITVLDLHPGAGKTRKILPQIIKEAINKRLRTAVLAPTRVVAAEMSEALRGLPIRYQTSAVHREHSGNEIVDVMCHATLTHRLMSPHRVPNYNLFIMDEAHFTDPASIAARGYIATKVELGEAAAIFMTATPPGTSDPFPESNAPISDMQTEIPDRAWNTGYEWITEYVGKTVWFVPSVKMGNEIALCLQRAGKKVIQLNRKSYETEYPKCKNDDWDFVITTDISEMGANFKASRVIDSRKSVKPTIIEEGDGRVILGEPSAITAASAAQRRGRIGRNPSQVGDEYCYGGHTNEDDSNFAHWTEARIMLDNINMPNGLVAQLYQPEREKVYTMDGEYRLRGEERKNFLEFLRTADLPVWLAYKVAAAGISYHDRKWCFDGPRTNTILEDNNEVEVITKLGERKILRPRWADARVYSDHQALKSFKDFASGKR
Assay [6] addresses Genome polyprotein (dengue virus type 2) (UniProt P12823). The assay can be described thus: Competitive inhibition of Dengue virus serotype 2 NS2B-NS3 protease by aprotinin competition fluorescence assay. The essentials:
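Active-site binding checked by aprotinin competition: fluorescence decrease followed with increasing inhibitor concentration, then aprotinin added to test recovery of fluorescence.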

Calls of active or inactive are those of the source. No cut-off for these calls is given here. Square brackets hold non-standard residues; d marks the D form. Peptide text beside a SMILES is read from it. * marks the point of attachment. ξ: configuration not given here. 2Pal = N[C@@H](Cc1ccccn1)C(=O)O; Phg = N[C@H](C(=O)O)c1ccccc1; ξTic = O=C(O)C1Cc2ccccc2CN1; Bz = O=C(c1ccccc1)*

The record followed here is ChEMBL document CHEMBL3352023, “C-terminal residue optimization and fragment merging: discovery of a potent Peptide-hybrid inhibitor of dengue protease” (ACS Med Chem Lett, 2014).

Chain of Genome polyprotein (West Nile virus) (P06935 whole entry): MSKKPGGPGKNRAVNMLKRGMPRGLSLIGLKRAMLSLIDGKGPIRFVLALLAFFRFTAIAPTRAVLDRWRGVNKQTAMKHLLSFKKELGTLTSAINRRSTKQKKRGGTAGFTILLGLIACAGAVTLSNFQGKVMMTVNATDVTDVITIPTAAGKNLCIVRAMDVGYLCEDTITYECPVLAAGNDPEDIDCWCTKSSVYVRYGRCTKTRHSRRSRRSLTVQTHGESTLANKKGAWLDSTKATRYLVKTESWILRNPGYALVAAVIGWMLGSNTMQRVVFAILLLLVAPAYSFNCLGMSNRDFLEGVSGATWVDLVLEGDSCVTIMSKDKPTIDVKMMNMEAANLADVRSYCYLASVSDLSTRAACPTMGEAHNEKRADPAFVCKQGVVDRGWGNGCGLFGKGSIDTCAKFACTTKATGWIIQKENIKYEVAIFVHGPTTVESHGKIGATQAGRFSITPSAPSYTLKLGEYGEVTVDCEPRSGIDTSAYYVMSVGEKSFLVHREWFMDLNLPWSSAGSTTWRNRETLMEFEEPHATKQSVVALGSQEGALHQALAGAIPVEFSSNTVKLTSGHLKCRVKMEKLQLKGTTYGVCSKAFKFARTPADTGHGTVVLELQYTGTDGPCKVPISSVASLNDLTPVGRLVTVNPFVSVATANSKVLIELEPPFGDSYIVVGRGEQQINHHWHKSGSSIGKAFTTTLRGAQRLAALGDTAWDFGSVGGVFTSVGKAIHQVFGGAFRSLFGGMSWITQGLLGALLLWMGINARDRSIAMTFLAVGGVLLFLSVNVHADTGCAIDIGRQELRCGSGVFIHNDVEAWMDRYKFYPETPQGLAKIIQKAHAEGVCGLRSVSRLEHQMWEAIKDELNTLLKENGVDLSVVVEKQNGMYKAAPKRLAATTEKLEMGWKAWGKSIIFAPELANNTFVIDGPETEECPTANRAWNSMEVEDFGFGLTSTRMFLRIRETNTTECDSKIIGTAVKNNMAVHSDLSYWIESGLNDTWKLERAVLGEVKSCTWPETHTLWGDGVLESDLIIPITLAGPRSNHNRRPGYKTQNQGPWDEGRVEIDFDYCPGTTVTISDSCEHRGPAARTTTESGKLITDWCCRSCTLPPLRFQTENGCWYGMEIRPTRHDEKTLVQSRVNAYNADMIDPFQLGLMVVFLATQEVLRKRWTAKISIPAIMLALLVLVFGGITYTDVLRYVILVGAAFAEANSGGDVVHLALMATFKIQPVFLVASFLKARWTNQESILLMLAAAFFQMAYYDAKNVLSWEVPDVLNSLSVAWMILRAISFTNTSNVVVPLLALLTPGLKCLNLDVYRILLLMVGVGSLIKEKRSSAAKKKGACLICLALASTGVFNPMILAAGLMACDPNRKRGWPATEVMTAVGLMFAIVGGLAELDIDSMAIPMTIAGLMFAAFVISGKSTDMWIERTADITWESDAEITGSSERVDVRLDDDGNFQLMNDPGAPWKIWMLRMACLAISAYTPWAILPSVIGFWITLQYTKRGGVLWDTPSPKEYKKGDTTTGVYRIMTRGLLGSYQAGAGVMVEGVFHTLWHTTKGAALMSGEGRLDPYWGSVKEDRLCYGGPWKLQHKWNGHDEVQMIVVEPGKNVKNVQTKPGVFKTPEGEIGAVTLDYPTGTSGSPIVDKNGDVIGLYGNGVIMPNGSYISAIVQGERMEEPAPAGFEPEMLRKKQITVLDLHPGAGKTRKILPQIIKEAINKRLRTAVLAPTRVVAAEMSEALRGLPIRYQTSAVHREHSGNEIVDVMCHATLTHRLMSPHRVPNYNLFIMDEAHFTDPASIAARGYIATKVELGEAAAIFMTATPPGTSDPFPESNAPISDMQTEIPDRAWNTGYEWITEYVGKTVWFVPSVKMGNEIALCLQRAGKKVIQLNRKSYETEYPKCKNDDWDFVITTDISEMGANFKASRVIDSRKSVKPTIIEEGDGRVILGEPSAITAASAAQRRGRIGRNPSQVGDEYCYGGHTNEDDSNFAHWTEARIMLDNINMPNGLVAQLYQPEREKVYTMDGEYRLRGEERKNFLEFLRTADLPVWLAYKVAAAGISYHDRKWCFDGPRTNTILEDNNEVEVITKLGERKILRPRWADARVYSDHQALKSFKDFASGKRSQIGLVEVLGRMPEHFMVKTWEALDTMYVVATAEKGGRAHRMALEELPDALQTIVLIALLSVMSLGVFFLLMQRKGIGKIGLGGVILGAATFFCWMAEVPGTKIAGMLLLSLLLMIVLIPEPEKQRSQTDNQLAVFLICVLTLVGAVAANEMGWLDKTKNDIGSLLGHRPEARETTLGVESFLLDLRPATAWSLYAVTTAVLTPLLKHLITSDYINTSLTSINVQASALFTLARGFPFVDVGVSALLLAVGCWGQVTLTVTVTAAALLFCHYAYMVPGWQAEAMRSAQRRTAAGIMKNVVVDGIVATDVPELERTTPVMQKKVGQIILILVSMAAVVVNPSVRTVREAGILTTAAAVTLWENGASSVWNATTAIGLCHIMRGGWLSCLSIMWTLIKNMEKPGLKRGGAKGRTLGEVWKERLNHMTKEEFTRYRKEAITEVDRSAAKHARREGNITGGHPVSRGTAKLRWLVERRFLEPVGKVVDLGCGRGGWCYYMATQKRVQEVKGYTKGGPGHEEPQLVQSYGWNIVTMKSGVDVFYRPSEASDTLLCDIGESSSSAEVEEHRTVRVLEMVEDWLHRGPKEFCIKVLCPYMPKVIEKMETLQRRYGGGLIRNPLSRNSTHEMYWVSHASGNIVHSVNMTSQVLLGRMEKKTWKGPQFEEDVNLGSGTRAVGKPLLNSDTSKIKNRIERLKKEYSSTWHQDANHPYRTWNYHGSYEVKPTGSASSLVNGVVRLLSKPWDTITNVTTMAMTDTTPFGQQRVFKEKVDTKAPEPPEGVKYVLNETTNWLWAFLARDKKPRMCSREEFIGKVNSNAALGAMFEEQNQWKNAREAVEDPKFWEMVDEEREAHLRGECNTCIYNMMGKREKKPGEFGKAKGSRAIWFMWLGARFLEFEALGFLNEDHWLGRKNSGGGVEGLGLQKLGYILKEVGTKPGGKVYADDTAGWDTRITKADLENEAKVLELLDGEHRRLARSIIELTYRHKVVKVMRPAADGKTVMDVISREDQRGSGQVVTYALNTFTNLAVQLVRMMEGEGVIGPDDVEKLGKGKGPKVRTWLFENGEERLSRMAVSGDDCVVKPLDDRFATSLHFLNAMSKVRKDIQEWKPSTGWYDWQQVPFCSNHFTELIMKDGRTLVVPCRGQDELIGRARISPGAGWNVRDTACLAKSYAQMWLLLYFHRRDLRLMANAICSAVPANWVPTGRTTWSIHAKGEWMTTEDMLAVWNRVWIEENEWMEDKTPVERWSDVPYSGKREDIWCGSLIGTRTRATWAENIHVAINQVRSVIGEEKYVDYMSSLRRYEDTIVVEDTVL

Take `N=C(N)NCCC[C@H](NC(=O)c1ccccc1)C(=O)N[C@@H](CCCCN)C(=O)N[C@H](C(N)=O)c1ccccc1` (Bz-Arg-Lys-[Phg]-NH2): the inhibition in assay [1] came to 95%; in assay [3], 39.3%. Besides, the IC50 against Genome polyprotein [2] came out at 3.3 µM; on Genome polyprotein [5], 58 µM. In addition, the inhibition result in assay [4] is “inactive”. Moreover, affinity at Genome polyprotein [5] was put at a Ki of 49 µM.

With `N=C(N)NCCC[C@H](NC(=O)c1ccc(/C=C2\SC(=O)N(C3CCCC3)C2=O)cc1)C(=O)N[C@@H](CCCCN)C(=O)N[C@H](C(N)=O)c1ccccc1`, the inhibition in assay [1] was 99.6%; in assay [3], 98.4%; in assay [4] it was 9.2%; in assay [6], “Dose-dependent effect”. This compound also registered an IC50 on Genome polyprotein [2] of 0.6 µM.

In the case of `N=C(N)NCCC[C@H](NC(=O)c1ccccc1)C(=O)N[C@@H](CCCCN)C(=O)N[C@@H](Cc1ccccn1)C(N)=O` (Bz-Arg-Lys-[2Pal]-NH2), the inhibition was 53% in assay [1] and 9.8% in assay [3]. For the same compound, on Genome polyprotein [2], the half-inhibitory concentration (IC50) came to 44.3 µM. Besides, in assay [4], the inhibition result is “inactive”.

For the compound `N=C(N)NCCC[C@H](NC(=O)c1ccccc1)C(=O)N[C@@H](CCCCN)C(=O)N1Cc2ccccc2CC1C(N)=O` (stereo partly drawn) (Bz-Arg-Lys-[ξTic]-NH2), the inhibition came out at 41.6% in assay [1] and 17.8% in assay [3]. Besides, at Genome polyprotein [2], 65.8 µM corresponded to half-maximal inhibition (IC50). Further, the inhibition entry in assay [4] is “inactive”.

For `N=C(N)NCCC[C@H](NC(=O)c1ccccc1)C(=O)N[C@@H](CCCCN)C(=O)N[C@@H](Cc1c[nH]c2ccccc12)C(N)=O` (Bz-Arg-Lys-Trp-NH2), the inhibition stood at 74.1% in assay [1] and 32.8% in assay [3]. On Genome polyprotein [2], 17.6 µM corresponded to half-maximal inhibition (IC50). For the same compound, in assay [4], the inhibition entry was “inactive”.

Turning to `N=C(N)NCCC[C@H](NC(=O)c1ccccc1)C(=O)N[C@@H](CCCCN)C(=O)N1CCC[C@H]1C(N)=O` (Bz-Arg-Lys-Pro-NH2), the values for the inhibition in assay [1] and in assay [3] were 20% and 3.6%, respectively. The concentration for half-maximal inhibition (IC50) on Genome polyprotein [2] stood at 192 µM. Also, in assay [4], the inhibition entry was “inactive”.

Consider `C[C@H](NC(=O)[C@H](CCCCN)NC(=O)[C@H](CCCNC(=N)N)NC(=O)c1ccccc1)C(N)=O` (Bz-Arg-Lys-Ala-NH2), for which the figures for the inhibition in assay [1], in assay [3] and in assay [4] were 46.6%, 26% and 7.2%, respectively. Moreover, the half-inhibitory concentration (IC50) against Genome polyprotein [2] came out at 35.6 µM.
